# A selection: hits, their analogues and other compounds. The true share with any hit is near 2.1%.
# PKA-R2B act: activates the human PKA-R2B holoenzyme complex; P22694+P31323; PKA-R2B holoenzyme dissociation, Cy5-IP20 fluorescence polarization; R2B truncated from residue 108, S112A mutant; 0% DMSO only, 100% 113 µM cGMP; activation, % at 11.4 µM; hit rate 0.079% among 340,000;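 active = activation above a cutoff set at the mean over all compounds plus 3 SD, cut at about 18% in these data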;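 note: higher means more holoenzyme dissociation and a rise in polarization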
# dFosB act-1: activators of mouse delta FosB homodimer; P13346; purified delta FosB, TAMRA-CDK5 oligo fluorescence polarization; percent of positive-control signal above neutral wells; activation, % at 25 µM; hit rate 0.99% among 340,000; AID 493131;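 active = mean activation above about 17%, with every replicate also reaching it, limit read from the data, passing the limit was not always enough; inconclusive = only one of the two conditions met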
# Target sequence (P13346 whole entry, looked up): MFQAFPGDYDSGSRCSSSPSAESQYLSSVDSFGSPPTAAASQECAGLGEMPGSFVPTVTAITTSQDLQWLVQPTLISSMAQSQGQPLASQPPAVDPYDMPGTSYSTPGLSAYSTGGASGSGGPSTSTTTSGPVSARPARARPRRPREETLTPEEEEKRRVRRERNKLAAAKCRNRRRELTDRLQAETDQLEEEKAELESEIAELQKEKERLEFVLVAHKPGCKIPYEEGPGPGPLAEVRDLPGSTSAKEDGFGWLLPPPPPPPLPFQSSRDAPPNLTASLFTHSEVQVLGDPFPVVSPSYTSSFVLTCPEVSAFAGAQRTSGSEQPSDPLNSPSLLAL
# CDK5 inh: CDK5/p35 (human) kinase inhibition; hit rate 0.01% among 330,000; inhibition, % at 10 µM; Q00535+Q15078; Recombinant CDK5/p35, ADP-Glo luminescence, 60 min; AID 488839;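 active = highest replicate inhibition of at least 50% and at least 75% of replicates reaching 50%; inconclusive = only one of the two criteria met; inactive = both criteria failed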;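 note: plate controls were DMSO neutral control for no effect and GW8510 at 10 µM for full effect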
# SR-BI DiI inh: inhibitors of mouse SR-BI mediated HDL lipid uptake. Q61009. ldlA[mSR-BI] CHO cells, DiI-HDL uptake fluorescence, 3 h. inhibition, % at 12.5 µM. hit rate 0.96% among 320,000. AID 488896;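 active = mean replicate inhibition of at least 70% and a set share of replicates each scoring 70 or more; inconclusive = meets just one of the two criteria; inactive = fails both criteria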;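 note: 0% = median of neutral control wells and 100% = median of positive control wells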
# PKA-R1A act: activates the PKA-R1A holoenzyme complex; P00514+P68181; PKA-R1A dissociation, Cy5-IP20 fluorescence polarization; scaled: DMSO 0%, 113 µM cGMP 100%; activation, % at 11.4 µM; hit rate 0.083% among 340,000;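 active = percent activation above the mean of all tested compounds plus 3 SD, cut at about 19% in these data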;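 note: higher means more PKAc released from R1A so a rise in polarization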
# SR-BI DiI-HDL act: SR-BI HDL lipid transfer activation | CHO ldlA[mSR-BI] cells, DiI-HDL uptake fluorescence, 3 h; 100 = double the neutral-control signal | activation, % at 12.5 µM | hit rate 0.096% among 320,000;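 active = mean replicate activation of at least 60% and every replicate at or above 60%; inconclusive = mean or all-replicate condition met, but not both; inactive = mean below 60% and not all replicates reaching 60%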;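 note: 0% = median plate neutral-control signal and 100% = twice that signal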
#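 system = CHO ldlA[mSR-BI] cells, LDL receptor-null, SR-BI overexpressing | medium = Ham's F12 with 0.5% BSA, HEPES 25 mM, pH 7.4 | probe or stimulus = DiI-HDL 10 µg/mL | compound dosing = single-point compound dose | incubation = compound exposure 3 h, 37 °C | technique = DiI fluorescence, bottom read | read-out = cell-associated DiI fluorescence as measure of HDL uptake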
# dFosB act-2: delta FosB (mouse) homodimer activation; shares compounds with dFosB act-1; purified delta FosB, TAMRA-CDK5 oligo fluorescence polarization; normalised: neutral wells 0, positive control 100; activation, % at 24.9 µM; 2,400 tested, under 10 active; AID 588690;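 active = highest replicate activation at or above 34% and every replicate reaching that threshold; inconclusive = meets only one of the two criteria; inactive = meets neither criterion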;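 note: higher polarization means more probe DNA bound by delta FosB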
# * hit, by the source's call; ? = inconclusive; · = no result shown.
SMILES,PKA-R2B act,dFosB act-1,CDK5 inh,SR-BI DiI inh,PKA-R1A act,SR-BI DiI-HDL act,dFosB act-2
O=C(N/N=C/c1cc(Br)c(O)c(Br)c1O)c1ccc2c(c1)OCCO2,-10.6,1.4,0.5,30.2,-3.8,-30.2,·
CCOc1ccc(Cl)cc1/C=N/NC(=O)c1ccccc1,-0.6,-6.3,0.4,57.1,-10.0,-57.1,·
COc1ccc(CCNC(=O)CCS(=O)(=O)c2ccc3c(c2)NC(=O)CO3)cc1OC,1.1,-2.3,0.6,-2.7,-0.1,2.7,·
O=C(NCc1ccc2c(c1)OCO2)c1nnc(Cc2ccc(Cl)cc2)o1,7.0,26.9*,0.3,-9.0,-2.7,9.0,2.6
Cc1nc(SCC(=O)Nc2c(C)nn(C)c2C)c2cnn(-c3ccccc3)c2n1,-2.8,7.1,0.4,24.1,3.0,-24.1,·
CCCn1nc(C(=O)Nc2cc(S(=O)(=O)Nc3ccc(OC)cc3)ccc2O)c2ccccc2c1=O,-2.1,20.8*,0.6,-2.2,0.1,2.2,1.7
Nc1nc(N)c2nc(-c3ccccc3)c(N)nc2n1,11.8,18.6*,-0.5,-7.1,1.4,7.1,0.1
CN(C)S(=O)(=O)n1cnc([C@@H]2[C@H]3C(=O)OC[C@@H]3C[C@@]23N=CN(Cc2ccccc2)C3=O)c1,-6.7,-6.7,1.2,-31.3,-5.5,31.3,·
O=C1c2cccc(OCc3ccc(F)cc3)c2CCN1Cc1ccccc1,-3.7,-3.3,-1.6,25.4,-7.1,-25.4,·
COc1ccc(/C=C\C(=O)NCc2ccc3[nH]c(C)cc3c2)cc1OC,4.9,-0.5,-3.4,38.0,-10.5,-38.0,·
COc1ccc(N(CC(=O)Nc2ccc3c(c2)OCCO3)S(=O)(=O)c2c(C)noc2C)cc1,4.8,36.9*,-1.5,1.3,-11.1,-1.3,2.6
Cc1ccc(N=Nc2c(N)n[nH]c2N)cc1,-0.5,0.3,0.3,-12.9,-9.6,12.9,·
O=C(Cc1ccccc1)NNC(=O)c1ccc(NC(=O)c2ccccc2)cc1,0.2,11.7,-7.4,23.3,-1.9,-23.3,·
C/C(=N\NC(=O)c1ccc(CN2CCOCC2)cc1)c1cccc([N+](=O)[O-])c1,-10.8,-1.3,1.1,37.1,-4.2,-37.1,·
NC(=O)c1nc(-c2cccs2)nc2c1[nH]c(=O)n2-c1ccc(F)cc1,-1.4,122.7*,-1.7,·,-8.0,·,1.5
COc1cc2c(cc1NC(=O)Nc1ccccc1)oc1ccccc12,-2.5,19.2*,-0.8,89.4*,-13.0,-89.4,5.0
COc1ccc(/C=C/C(=O)OCC(=O)Nc2c(C)cccc2C)cc1,-13.4,25.5*,1.5,-15.2,-9.3,15.2,-14.5
O=C(CSCC(=O)Nc1cccc2ccccc12)Nc1cccc2ccccc12,-5.5,49.3*,0.5,·,-2.1,·,3.2
CCN(C(=O)COC(=O)CCc1ccccc1OC)c1c(N)n(Cc2ccccc2)c(=O)[nH]c1=O,-0.5,27.7*,-0.5,67.0,5.2,-67.0,2.0
O=C(c1ccc(NC(=S)NCc2ccc(Cl)cc2)cc1)N1CCCCC1,-4.1,30.3*,-1.6,55.7,0.8,-55.7,1.1
COc1ccc(-n2c(=S)[nH]c3cc(C(=O)Nc4cc(C(N)=O)ccc4OC)ccc3c2=O)c(OC)c1,-1.9,31.5*,0.2,·,-6.3,·,2.5
Cc1ccc(SCC(=O)OCC(=O)N(CC(C)C)c2c(N)n(Cc3ccccc3)c(=O)[nH]c2=O)cc1C,4.0,33.4*,1.1,12.2,8.7,-12.2,-4.3
CSc1ccc(CNc2nc3ccccc3n3cnnc23)cc1,-12.5,26.5*,-0.4,·,-12.8,·,4.1
CC(C)c1ccc(CCNC(=O)CSC(=S)N2CCCC2)cc1,-2.5,-10.4,0.4,-6.0,7.9,6.0,·
CN(C)CC1C2CCC(C2)C1O (configuration not stated),-5.3,4.0,-1.3,-26.1,-12.7,26.1,·
SMILES,PKA-R2B act,dFosB act-1,CDK5 inh,SR-BI DiI inh,PKA-R1A act,SR-BI DiI-HDL act,dFosB act-2
COc1ccc(OC)c(/C=N/NC(=O)CSc2cc(C)nc3c(OC)cccc23)c1,·,37.2*,-0.3,5.8,·,-5.8,5.0
CC(C)c1nnc(NC(=O)CCC(=O)NCc2ccccc2Cl)s1,-0.6,4.1,·,-21.9,4.9,21.9,·
CNC(=O)/C(C#N)=C/c1ccc(-c2ccc(Cl)cc2)o1,4.0,50.1*,-2.9,68.1,-3.5,-68.1,4.8
COc1ccccc1/C=C/C(=O)NC(=S)Nc1ccccn1,3.6,-17.1,1.8,-0.9,-1.9,0.9,·
COc1ccc(NC(=O)Cn2nc(C(=O)O)c3ccccc3c2=O)cc1Cl,-3.9,92.7*,-3.1,·,-4.4,·,4.2
COc1ccc(-c2nnc(CSc3nnc(-c4ccncc4)n3C3CCCCC3)o2)cc1OC,1.7,-5.1,-2.6,8.8,-4.2,-8.8,·
Cc1c(C(=O)OCC(=O)NC(C)c2ccccc2)oc2ccccc12 (configuration not stated),-4.5,19.5*,2.3,-1.6,10.4,1.6,6.7
COc1ccc2cc1Oc1ccc(cc1)C[C@H]1c3cc(c(OC)cc3CCN1C)Oc1c(OC)c(OC)cc3c1[C@H](C2)N(C)CC3,3.8,25.9*,-3.2,-20.0,-12.7,20.0,?
Cc1cc(C)cc(OCC(=O)Nc2ccc(-n3cnnn3)cc2)c1,-2.1,33.6*,-0.4,68.4,-3.4,-68.4,5.6
COc1ccc(-c2nc(-c3ccc(Br)o3)no2)cc1OC,-9.7,-14.3,-3.8,60.9,-4.2,-60.9,·
c1ccc(CNc2nc(-c3cccnc3)nc3ccccc23)cc1,-1.1,-25.6,-0.4,1.6,0.9,-1.6,·
Cc1cc(C)c(NC(=O)Cn2nnc(C(=O)NCc3ccc4c(c3)OCO4)c2N)c(C)c1,-8.0,74.5*,0.5,-13.1,-3.1,13.1,-0.4
O=C(NCc1ccncc1)Nc1cc(Cl)ccc1Cl,-2.4,-6.4,-1.6,-31.2,-2.4,31.2,·
CN(CC(=O)Nc1cccc(F)c1)C(=O)CC1CC2CCC1C2 (configuration not stated),3.8,-12.3,1.5,-6.8,12.1,6.8,·
Cc1ccc(-c2nnc(NCc3nc4ccccc4[nH]3)c3ccccc23)cc1S(=O)(=O)N1CCOCC1,1.9,56.2*,·,29.9,-6.3,-29.9,0.4
